{"source": "paper PMC3792851", "about": "(Drug Design, Development and Therapy, 2013)", "test_system": "ABCG2-transfected HEK293 cells", "assay": "Sensitization of ABCG2-transfected cells to mitoxantrone, MTT assay", "type": "cell-based, human", "conditions": "no chalcone", "how_it_was_run": "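ABCG2-transfected (resistant) and empty-vector (sensitive) HEK293 cells seeded at 1 × 10^4 cells/well and incubated overnight. Then grown 72 h at 37°C, 5% CO2 with increasing mitoxantrone; resistant cells ran with or without 1 μM test compound. Survival read by MTT against 0.1% DMSO medium controls. At least three replicates; mitoxantrone IG50 from fitted curves.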"}
{"smiles": "O=C1c2c(O)ccc(O)c2C(=O)c2c(NCCNCCO)ccc(NCCNCCO)c21", "note": "[mitoxantrone, Mitoxantrone]", "values": [{"measurement": "IG50 of mitoxantrone, resistant cells", "setting": "ABCG2-transfected resistant cells", "value": "82.8 ± 21.7", "unit": "nM"}, {"measurement": "IG50 of mitoxantrone, sensitive control cells", "setting": "sensitive control HEK293 cells (empty vector)", "value": "14.5 ± 3.6", "unit": "nM"}]}
